In ChEMBL document CHEMBL4428069, “Parallel inhibition of amino acid efflux and growth of erythrocytic Plasmodium falciparum by mefloquine and non-piperidine analogs: Implication for the mechanism of antimalarial action” (Bioorg Med Chem Lett, 2016):
Calls of active or inactive are those of the source. No cut-off for these calls is given here.

Columns and labels:
[1] = system: Plasmodium falciparum; experiment: Antimalarial activity against chloroquine/mefloquine-sensitive Plasmodium falciparum 3D7 infected-erythrocytes assessed as parasite growth inhibition after 48 to 54 hrs by SYBR green 1-based replication method; format: functional, organism-based
How it was run: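 Chloroquine- and mefloquine-sensitive 3D7 strain; growth inhibition measured with a SYBR Green I-based replication assay. IC50 reported as mean and standard deviation of three independent experiments.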

[2] = system: Plasmodium falciparum; experiment: Antimalarial activity against trophozoite stage of Plasmodium falciparum 3D7 infected-erythrocytes assessed as reduction in Leu efflux after 4 hrs by UPLC method; format: functional, organism-based; conditions: 3D7, 4 h
How it was run: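 Trophozoite-stage 3D7-infected erythrocytes at 2% hematocrit and 10% parasitemia, cultured in medium lacking Leu and Val with D-norvaline as internal standard. Full concentration–response up to 1000 nM with a 4 h endpoint. Leu in the recovered conditioned medium quantified by UPLC (AccQ-Tag). Mean and standard deviation of three independent experiments.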

[3] = system: Plasmodium falciparum; experiment: Antimalarial activity against chloroquine-resistant, mefloquine-sensitive Plasmodium falciparum W2 assessed as parasite growth inhibition by [3H]hypoxanthine incorporation assay
[4] = system: Plasmodium falciparum; experiment: Antimalarial activity against trophozoite stage of Plasmodium falciparum 3D7 infected-erythrocytes assessed as reduction in Leu efflux at 160 nM after 120 mins by UPLC method; format: functional, organism-based
How it was run: (§1)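 Time course on 3D7-infected erythrocytes in medium lacking Leu and Val, with D-norvaline as internal standard. Exposure to 160 nM or DMSO, with conditioned medium sampled from 0 to 240 min. Leu in the medium measured by UPLC (AccQ-Tag), with a hyperbolic fit of the treated data. Points are the average of two technical replicates.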

[5] = system: Plasmodium falciparum; experiment: Antimalarial activity against trophozoite stage of Plasmodium falciparum 3D7 infected-erythrocytes assessed as inhibition of Leu efflux at 160 nM after 60 mins by UPLC method; format: functional; conditions: 3D7, 4 h, in the assay text read “after 4 hrs” for “after 60 mins”; how it was run: as §1
[6] = system: Plasmodium falciparum; experiment: Antimalarial activity against mefloquine-sensitive Plasmodium falciparum 3D7 infected-erythrocytes assessed as parasite growth inhibition after 48 hrs by sandwich ELISA; format: functional; conditions: 3D7, 48 h

| SMILES | IC50 [1] [nM] | IC50 [2] [nM] | IC90 [3] [nM] | Activity [4] | inhibition at 0.16 µM [5] [%] | IC90 [6] [nM] |
| --- | --- | --- | --- | --- | --- | --- |
| CCCCN(CCCN)CC(O)c1cc(C(F)(F)F)nc2c(C(F)(F)F)cccc12 (stereo not given) | 49 | 180 | – | – | – | – |
| OC(CNC1CCCCC1)c1cc(C(F)(F)F)nc2c(C(F)(F)F)cccc12 (stereo not given) | 3.8 | 9.7 | 6 | – | – | – |
| C#CCCN(CCCN)CC(O)c1cc(C(F)(F)F)nc2c(C(F)(F)F)cccc12 (stereo not given) | 140 | 360 | – | – | – | – |
| OC(CNCCC1CCCC1)c1cc(C(F)(F)F)nc2c(C(F)(F)F)cccc12 (stereo not given) | 120 | 210 | – | – | – | – |
| OC(CNc1ccccc1)c1cc(C(F)(F)F)nc2c(C(F)(F)F)cccc12 (stereo not given) | 2000 | 2600 | 1200 | – | – | – |
| CC(C)NCC(O)c1cc(C(F)(F)F)nc2c(C(F)(F)F)cccc12 (stereo not given) | 7.4 | 14 | 13 | – | – | – |
| CC1(C)N=C(N)N=C(N)N1OCCCOc1cc(Cl)c(Cl)cc1Cl | – | > 1000 | – | – | – | – |
| NCCCNCC(O)c1cc(C(F)(F)F)nc2c(C(F)(F)F)cccc12 (stereo not given) | 1600 | 5000 | – | – | – | – |
| CCCCNCC(O)c1cc(C(F)(F)F)nc2c(C(F)(F)F)cccc12 (stereo not given) | 4.9 | 9 | 5 | – | – | – |
| OC(CNCCc1ccccc1)c1cc(C(F)(F)F)nc2c(C(F)(F)F)cccc12 (stereo not given) | 8.5 | 13 | 11 | – | – | – |
| C#CCNCC(O)c1cc(C(F)(F)F)nc2c(C(F)(F)F)cccc12 (stereo not given) | 110 | 140 | 1400 | – | – | – |
| CCOCC(O)c1cc(C(F)(F)F)nc2c(C(F)(F)F)cccc12 (stereo not given) | 22000 | 22000 | – | – | – | – |
| CN(C)CCNCC(O)c1cc(C(F)(F)F)nc2c(C(F)(F)F)cccc12 (stereo not given) | 240 | 320 | 1300 | – | – | – |
| C#CCCNCC(O)c1cc(C(F)(F)F)nc2c(C(F)(F)F)cccc12 (stereo not given) | 34 | 51 | – | – | – | – |
| CCCNCC(O)c1cc(C(F)(F)F)nc2c(C(F)(F)F)cccc12 (stereo not given) | 4.2 | 10 | 1 | – | – | – |
| CC(C)N(CC(O)c1cc(C(F)(F)F)nc2c(C(F)(F)F)cccc12)C(C)C (stereo not given) | 350 | 590 | 12 | – | – | – |
| O=C1C(O)=C([C@H]2CC[C@H](c3ccc(Cl)cc3)CC2)C(=O)c2ccccc21 [ATOVAQUONE] | 0.6 | > 1000 | – | – | – | – |
| CCCN(CCC)CC(O)c1cc(C(F)(F)F)nc2c(C(F)(F)F)cccc12 (stereo not given) | 4.7 | 9.3 | – | – | – | – |
| OCCNCC(O)c1cc(C(F)(F)F)nc2c(C(F)(F)F)cccc12 (stereo not given) | 340 | 500 | 710 | – | – | – |
| OC(CNC12CC3CC(CC(C3)C1)C2)c1cc(C(F)(F)F)nc2c(C(F)(F)F)cccc12 (stereo not given) | 5.9 | 15 | – | – | – | – |
| O[C@@H](c1cc(C(F)(F)F)nc2c(C(F)(F)F)cccc12)[C@H]1CCCCN1 [(S,R)-MEFLOQUINE] | 9.1 | 22 | 16 | Active | 70 | 146 |
